The record followed here is ChEMBL document CHEMBL4033794, “Discovery of Trifluoromethyl Glycol Carbamates as Potent and Selective Covalent Monoacylglycerol Lipase (MAGL) Inhibitors for Treatment of Neuroinflammation” (J Med Chem, 2018).

The species named for data set [1] is Mus musculus. As to conditions: C57BL6J, 1 mg/kg.
Data set [2] in a line: Kinetic solubility of the compound at pH 7.4. As to conditions: buffer, read-out: Kinetic_solubility. Type of data set: physicochemical.
The nature of data set [3]: Volume of distribution in Beagle dog at 1 mg/kg, iv administered via cephalic vein measured up to 24 hrs post dose by HPLC-MS/MS analysis. In kind it is ADME, organism-based, Canis lupus familiaris. As to conditions: in vivo. A digest of the protocol: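 Fasted male beagles (n = 2), fed ~4 h post-dose, given 1 mg/kg IV bolus via cephalic vein in 3% DMA/10% Solutol HS15/10% Miglyol/77% of 20% SBECD, 0.5 mL/kg. Jugular blood pre-dose and 0.083–24 h; plasma HPLC-MS/MS; non-compartmental analysis.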

Data set [4] can be described thus: Plasma clearance in Wistar Hannover rat at 1 mg/kg, iv administered as bolus dose via jugular vein cannula measured up to 24 hrs post dose by HPLC-MS/MS analysis. In kind it is ADME, organism-based. In short, it runs like this: (§1)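 Rats (n = 2) given 1 mg/kg IV bolus via jugular vein cannula, solution in 3% DMA/10% Solutol HS15/10% Miglyol/77% of 20% SBECD in water, 1 mL/kg. Carotid cannula blood pre-dose and 0.083–24 h; plasma by HPLC-MS/MS; non-compartmental analysis.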

The nature of data set [5]: Unbound fraction in C57BL6J mouse plasma at 1 mg/kg, sc measured up to 24 hrs post dose by HPLC-MS/MS analysis. Type of data set: ADME, organism-based.
A short description of data set [6]: Half life in Wistar Hannover rat at 1 mg/kg, iv administered as bolus dose via jugular vein cannula measured up to 24 hrs post dose by HPLC-MS/MS analysis. As to conditions: in vivo. Type of data set: ADME, organism-based. In short, it runs like this: as §1
The next data set has as its target CYP3A4 (Homo sapiens, UniProt P08684). In words: Inhibition of CYP3A4 (unknown origin) at 3 uM. In kind it is ADME. In short, it runs like this: (§2)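 Competitive inhibition screen of CYP3A4, 2D6, 2C9, 2C8 and 1A2 using isoform-relevant probe substrates, compound at 3 μM.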
The species named for data set [7] is Mus musculus. As to conditions: C57BL6J, 1 mg/kg. The source holds these as a separate data set.
For a further data set, the target named is CYP2D6 (Homo sapiens, UniProt P10635). In words: Inhibition of CYP2D6 (unknown origin) at 3 uM. Type of data set: ADME. A digest of the protocol:
as §2

Data set [8] is described as follows: Plasma clearance in non-human primate at 1 mg/kg, iv administered via cephalic vein measured up to 24 hrs post dose by HPLC-MS/MS analysis. In kind it is ADME, organism-based, Macaca mulatta. As to conditions: rhesus monkey. A digest of the protocol: (§3)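 Fasted male non-human primates (n = 2), fed ~1 h post-dose; 1 mg/kg IV bolus via saphenous or cephalic vein in 3% DMA/10% Solutol HS15/10% Miglyol/77% of 20% SBECD, 0.5 mL/kg. Femoral blood pre-dose and 0.083–24 h; plasma HPLC-MS/MS; non-compartmental analysis.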

The nature of data set [9]: Lipophilicity, log D of the compound by HPLC analysis. In kind it is physicochemical. A digest of the protocol:
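LogD determined by an HPLC-based (eLogD) method.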

In data set [10] the target is T1, Cannabinoid receptor 1 (Homo sapiens, UniProt P21554). In words: Displacement of [3H]CP55940 from human CB1 receptor expressed in CHOK1 cell membranes at 10 uM after 120 mins by scintillation counting method.
T1 sequence (P21554 whole entry): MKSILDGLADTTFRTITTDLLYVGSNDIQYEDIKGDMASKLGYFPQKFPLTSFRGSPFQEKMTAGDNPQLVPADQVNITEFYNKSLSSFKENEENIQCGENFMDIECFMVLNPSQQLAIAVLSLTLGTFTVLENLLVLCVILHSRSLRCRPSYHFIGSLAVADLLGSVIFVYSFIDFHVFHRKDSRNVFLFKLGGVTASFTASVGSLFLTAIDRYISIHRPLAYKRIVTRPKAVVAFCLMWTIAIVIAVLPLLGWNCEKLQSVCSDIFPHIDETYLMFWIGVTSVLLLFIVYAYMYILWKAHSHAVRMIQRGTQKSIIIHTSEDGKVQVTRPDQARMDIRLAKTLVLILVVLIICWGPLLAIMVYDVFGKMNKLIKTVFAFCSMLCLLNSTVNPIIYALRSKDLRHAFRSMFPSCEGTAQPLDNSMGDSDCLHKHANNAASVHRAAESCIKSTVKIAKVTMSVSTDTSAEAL
Data set [11] has as its target T1, Cannabinoid receptor 1. In words: Agonist activity at human CB1 receptor expressed in CHOK1 cells assessed as […] after 20 mins by HTRF assay. In kind it is functional, cell-based. For orientation: TR-FRET usually uses a lanthanide donor and a delayed reading to cut background.
For data set [12], the target named is T2, Fatty-acid amide hydrolase 1 (Homo sapiens, UniProt O00519).
T2 sequence (O00519 whole entry): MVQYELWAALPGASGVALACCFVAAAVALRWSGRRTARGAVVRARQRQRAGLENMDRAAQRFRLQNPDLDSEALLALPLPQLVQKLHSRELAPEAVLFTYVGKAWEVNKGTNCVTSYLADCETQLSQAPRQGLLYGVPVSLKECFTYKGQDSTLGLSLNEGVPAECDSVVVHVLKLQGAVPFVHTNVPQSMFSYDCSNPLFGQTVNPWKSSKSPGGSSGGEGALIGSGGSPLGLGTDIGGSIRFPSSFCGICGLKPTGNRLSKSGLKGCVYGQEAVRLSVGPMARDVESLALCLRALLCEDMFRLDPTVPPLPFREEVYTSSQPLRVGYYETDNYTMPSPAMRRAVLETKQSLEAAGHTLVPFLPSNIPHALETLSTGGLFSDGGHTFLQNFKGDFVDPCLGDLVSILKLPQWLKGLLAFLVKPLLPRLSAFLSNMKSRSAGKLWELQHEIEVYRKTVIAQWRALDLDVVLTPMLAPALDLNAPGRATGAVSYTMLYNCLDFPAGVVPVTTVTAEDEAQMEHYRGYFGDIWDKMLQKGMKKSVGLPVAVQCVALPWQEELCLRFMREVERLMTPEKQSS
In words: Inhibition of recombinant human FAAH using fluorogenic arachidonoyl-AMC as substrate preincubated for 30 mins followed by substrate addition measured after 60 mins by fluorescence based assay. In short, it runs like this: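 Human recombinant FAAH (0.0125 U final) in 50 mM Tris pH 9.0, 1 mM EDTA, preincubated 30 min at room temperature with compound (30 μM to 0.3 nM final); arachidonoyl-AMC 5 μM added, 60 min reaction, read Ex/Em 355/460. Inhibition vs no-compound and full-inhibition controls; four-parameter fit; geometric mean of ≥3 experiments.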

Data set [13] is described as follows: Thermodynamic solubility of the compound at pH 6.5 after 24 hrs. In kind it is physicochemical. As to conditions: buffer, read-out: Therm_solubility.
Data set [14] in a line: Cmax in C57BL6J mouse brain at 1 mg/kg, sc up to 24 hrs post dose. In kind it is ADME, organism-based. More on the design: dose 1 mg/kg, route subcutaneous.
Data set [15] can be described thus: Half life in Beagle dog at 1 mg/kg, iv administered via cephalic vein measured up to 24 hrs post dose by HPLC-MS/MS analysis. Type of data set: ADME, organism-based, Canis lupus familiaris. As to conditions: in vivo.
Data set [16] in a line: Volume of distribution in Wistar Hannover rat at 1 mg/kg, iv administered as bolus dose via jugular vein cannula measured up to 24 hrs post dose by HPLC-MS/MS analysis. In kind it is ADME, organism-based. As to conditions: in vivo. A digest of the protocol:
as §1

A short description of data set [17]: Ratio of AUClast in C57BL6J mouse brain to plasma at 1 mg/kg, sc measured up to 24 hrs post dose by HPLC-MS/MS analysis. As to conditions: brain and plasma.
A short description of data set [18]: Volume of distribution in non-human primate at 1 mg/kg, iv administered via cephalic vein measured up to 24 hrs post dose by HPLC-MS/MS analysis. Type of data set: ADME, organism-based, Macaca mulatta. As to conditions: rhesus monkey, in vivo. In short, it runs like this:
as §3

pEC50, pIC50: −log10 of the molar value. Values after ≈ are worked out from the molar mass of the structure shown. Active and inactive are the calls of the source. No cut-off for these calls is given here.

Chain of CYP3A4 (P08684 whole entry, canonical isoform): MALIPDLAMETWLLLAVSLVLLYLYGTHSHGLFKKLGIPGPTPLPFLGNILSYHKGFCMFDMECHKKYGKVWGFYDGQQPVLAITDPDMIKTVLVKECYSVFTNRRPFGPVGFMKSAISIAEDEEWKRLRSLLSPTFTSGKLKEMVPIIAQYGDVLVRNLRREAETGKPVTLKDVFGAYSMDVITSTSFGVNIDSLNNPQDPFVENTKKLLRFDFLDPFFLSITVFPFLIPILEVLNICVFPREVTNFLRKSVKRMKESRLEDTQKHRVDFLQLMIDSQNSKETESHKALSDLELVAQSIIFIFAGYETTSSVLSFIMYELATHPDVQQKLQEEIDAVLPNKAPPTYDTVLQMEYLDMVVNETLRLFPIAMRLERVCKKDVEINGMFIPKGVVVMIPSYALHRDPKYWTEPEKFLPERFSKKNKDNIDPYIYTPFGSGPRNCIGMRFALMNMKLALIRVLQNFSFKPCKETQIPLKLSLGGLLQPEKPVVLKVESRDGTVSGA
Chain of CYP2D6 (P10635 whole entry): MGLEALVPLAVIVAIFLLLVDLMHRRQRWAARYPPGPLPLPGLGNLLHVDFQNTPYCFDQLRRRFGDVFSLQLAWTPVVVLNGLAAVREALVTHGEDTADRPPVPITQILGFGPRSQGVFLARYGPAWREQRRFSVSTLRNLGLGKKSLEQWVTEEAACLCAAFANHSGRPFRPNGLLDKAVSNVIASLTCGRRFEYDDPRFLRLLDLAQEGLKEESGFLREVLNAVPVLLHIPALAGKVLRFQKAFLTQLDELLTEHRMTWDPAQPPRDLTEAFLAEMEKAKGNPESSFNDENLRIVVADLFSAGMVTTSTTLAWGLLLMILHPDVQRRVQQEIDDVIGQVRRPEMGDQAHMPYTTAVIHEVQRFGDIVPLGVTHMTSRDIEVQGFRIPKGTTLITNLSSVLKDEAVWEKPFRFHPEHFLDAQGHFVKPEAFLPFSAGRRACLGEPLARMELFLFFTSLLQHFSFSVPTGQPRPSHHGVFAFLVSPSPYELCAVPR

As for `O=C(O[C@H](CO)C(F)(F)F)N1C[C@@H]2[C@H](C1)[C@H]2c1ccn(-c2ccc(F)cc2)n1`, the inhibition entry in the data set filed under Mus musculus [1] and in the data set listed under Mus musculus [7] was “Active” in each case. Besides, the solubility kinetic in [2] came out at 115 µM (≈ 45.9 µg/mL). Further, the Vd was determined as 1.6 L/kg in data set [3], 3.1 L/kg in [16] and 1.5 L/kg in [18]. Moreover, the clearance was determined as 61 mL/min/kg in data set [4] and 16 mL/min/kg in data set [8]. The fraction unbound at 24 h in data set [5] was found to be 0.0135. Besides, the results for the half-life in data set [6] and in data set [15] were 1.3 h and 1.7 h, respectively. In addition, the inhibition at 3 µM against CYP3A4 and on CYP2D6 was less than 10% each time. This compound displayed a logD in data set [9] of 3.8. The inhibition entry at Cannabinoid receptor 1 [10] is “inactive”. Moreover, the negative-log EC50 (pEC50) at Cannabinoid receptor 1 [11] is 5.82. In data set [12], the pIC50 was 5.51. Further, the solubility thermodynamic at 24 h in [13] was determined as 25 µM (≈ 9.98 µg/mL). This compound also gave a Cmax in data set [14] greater than 1000 nM. Besides, the Kp at 24 h in data set [17] stood at 2.4.

Broadly, the inhibition is how much of the control response was suppressed. Usually Vd stands for a proportionality between amount in the body and measured concentration, not a real space. The term clearance denotes the rate of elimination divided by the concentration. As a reminder, the fraction unbound is free concentration divided by total concentration. As a reminder, the half-life is how long it takes for the measured level to halve. For orientation: logD means the decadic logarithm of the distribution of all forms, ionised or not, between an organic phase and buffer at a given pH. A word on the pEC50: it is the EC50 on a negative log10 scale, so that one unit is a factor of ten. For orientation: pIC50 means the IC50 on a negative log10 scale, so that one unit is a factor of ten. The term Cmax denotes the maximum level reached in the sampled fluid or tissue. In general, Kp refers to the ratio of the level in a tissue or fluid to that in plasma or blood.
